In ChEMBL document CHEMBL4689842, “EUbOPEN Chemogenomics Library wave 1” (2021):

Columns and labels:
Format in all cases: toxicity, cell-based
Fibroblast [1] = test: Multiplex assay against human fibroblast
In short: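 Four dyes were applied at seeding to live cells: Hoechst33342, BioTracker Green Microtubule Cytoskeleton Dye, MitoTracker Red and Annexin V Alexa Fluor 680. Imaging after compound addition used a CQ1 microscope at 37°C and 5% CO2. CellPathfinder machine-learning gating then sorted cells into Hoechst high-intensity objects or normal cells, normal cells into healthy, pyknosed or fragmented nuclei, and pyknosed cells into mitotic or apoptotic, with tubulin, mitochondrial-mass and membrane-permeability phenotypes given as per cents of healthy-nucleus cells.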

U2OS = test: Incucyte cell viability with U2OS; conditions: human, 10 µM, compound concentration 10 uM; also: filed as whole numbers so only -1 and 0 and 1 occur
HEK-293T = test: Incucyte cell viability with HEK293T; conditions: human, 10 µM, compound concentration 10 uM; also: filed as whole numbers so only -1 and 0 and 1 occur
Fibroblast [2] = test: Incucyte cell viability with human fibroblast; conditions: 10 µM, compound concentration 10 uM; also: filed as whole numbers so only -1 and 0 and 1 occur
[3] = 12 h, 1 µM, compound concentration 1 uM, replicate 1
[4] = 12 h, 1 µM, compound concentration 1 uM, replicate 2
[5] = 12 h, 10 µM, compound concentration 10 uM, replicate 1
[6] = 12 h, 10 µM, compound concentration 10 uM, replicate 2
[7] = 24 h, 1 µM, compound concentration 1 uM, replicate 1
[8] = 24 h, 1 µM, compound concentration 1 uM, replicate 2
[9] = 24 h, 10 µM, compound concentration 10 uM, replicate 1
[10] = 24 h, 10 µM, compound concentration 10 uM, replicate 2
[11] = 48 h, 1 µM, compound concentration 1 uM, replicate 1
[12] = 48 h, 1 µM, compound concentration 1 uM, replicate 2
[13] = 48 h, 10 µM, compound concentration 10 uM, replicate 1
[14] = 48 h, 10 µM, compound concentration 10 uM, replicate 2
[15] = 0 h, replicate number 1, timepoint 0 hours
[16] = 6 h, replicate number 1, timepoint 6 hours
[17] = 6 h, replicate number 2, timepoint 6 hours
[18] = 12 h, replicate number 1, timepoint 12 hours
[19] = 18 h, replicate number 1, timepoint 18 hours
[20] = 18 h, replicate number 2, timepoint 18 hours
[21] = 24 h, replicate number 1, timepoint 24 hours

Cc1cc2c(cc1N1C(=O)c3cccc4c(CCCO)ccc(c34)C1=O)n(C)c(=O)n2C
Population Apoptotic (%) (Fibroblast [1]; [3]): 68%
Population Fragmented Nuclei (%) (Fibroblast [1]; [3]): 19%
Population Healthy Nuclei (%) (Fibroblast [1]; [3]): 49%
Population Hoechst High Intensity Objects (%) (Fibroblast [1]; [3]): 17%
Population Membrane Permeable-Phenotype (%) (Fibroblast [1]; [3]): 30%
Population Mitochondria Different-Phenotype (%) (Fibroblast [1]; [3]): 8%
Population Mitotic Cells (%) (Fibroblast [1]; [3]): 31%
Population Normal (%) (Fibroblast [1]; [3]): 82%
Population Pyknosed Nuclei (%) (Fibroblast [1]; [3]): 31%
Population Tubulin-Different-Phenotype (%) (Fibroblast [1]; [3]): 41%
Total Cell Count (Fibroblast [1]; [3]): 148
Population Apoptotic (%) (Fibroblast [1]; [4]): 0%
Population Fragmented Nuclei (%) (Fibroblast [1]; [4]): 6%
Population Healthy Nuclei (%) (Fibroblast [1]; [4]): 90%
Population Hoechst High Intensity Objects (%) (Fibroblast [1]; [4]): 8%
Population Membrane Permeable-Phenotype (%) (Fibroblast [1]; [4]): 1%
Population Mitochondria Different-Phenotype (%) (Fibroblast [1]; [4]): 22%
Population Mitotic Cells (%) (Fibroblast [1]; [4]): 100%
Population Normal (%) (Fibroblast [1]; [4]): 91%
Population Pyknosed Nuclei (%) (Fibroblast [1]; [4]): 3%
Population Tubulin-Different-Phenotype (%) (Fibroblast [1]; [4]): 24%
Total Cell Count (Fibroblast [1]; [4]): 104
Population Apoptotic (%) (Fibroblast [1]; [5]): 68%
Population Fragmented Nuclei (%) (Fibroblast [1]; [5]): 21%
Population Healthy Nuclei (%) (Fibroblast [1]; [5]): 46%
Population Hoechst High Intensity Objects (%) (Fibroblast [1]; [5]): 12%
Population Membrane Permeable-Phenotype (%) (Fibroblast [1]; [5]): 21%
Population Mitochondria Different-Phenotype (%) (Fibroblast [1]; [5]): 7%
Population Mitotic Cells (%) (Fibroblast [1]; [5]): 31%
Population Normal (%) (Fibroblast [1]; [5]): 87%
Population Pyknosed Nuclei (%) (Fibroblast [1]; [5]): 31%
Population Tubulin-Different-Phenotype (%) (Fibroblast [1]; [5]): 72%
Total Cell Count (Fibroblast [1]; [5]): 126
Population Apoptotic (%) (Fibroblast [1]; [6]): 37%
Population Fragmented Nuclei (%) (Fibroblast [1]; [6]): 20%
Population Healthy Nuclei (%) (Fibroblast [1]; [6]): 63%
Population Hoechst High Intensity Objects (%) (Fibroblast [1]; [6]): 9%
Population Membrane Permeable-Phenotype (%) (Fibroblast [1]; [6]): 29%
Population Mitochondria Different-Phenotype (%) (Fibroblast [1]; [6]): 77%
Population Mitotic Cells (%) (Fibroblast [1]; [6]): 62%
Population Normal (%) (Fibroblast [1]; [6]): 90%
Population Pyknosed Nuclei (%) (Fibroblast [1]; [6]): 16%
Population Tubulin-Different-Phenotype (%) (Fibroblast [1]; [6]): 96%
Total Cell Count (Fibroblast [1]; [6]): 54
Population Apoptotic (%) (Fibroblast [1]; [7]): 46%
Population Fragmented Nuclei (%) (Fibroblast [1]; [7]): 20%
Population Healthy Nuclei (%) (Fibroblast [1]; [7]): 55%
Population Hoechst High Intensity Objects (%) (Fibroblast [1]; [7]): 19%
Population Membrane Permeable-Phenotype (%) (Fibroblast [1]; [7]): 31%
Population Mitochondria Different-Phenotype (%) (Fibroblast [1]; [7]): 5%
Population Mitotic Cells (%) (Fibroblast [1]; [7]): 53%
Population Normal (%) (Fibroblast [1]; [7]): 80%
Population Pyknosed Nuclei (%) (Fibroblast [1]; [7]): 24%
Population Tubulin-Different-Phenotype (%) (Fibroblast [1]; [7]): 41%
Total Cell Count (Fibroblast [1]; [7]): 130
Population Apoptotic (%) (Fibroblast [1]; [8]): 40%
Population Fragmented Nuclei (%) (Fibroblast [1]; [8]): 7%
Population Healthy Nuclei (%) (Fibroblast [1]; [8]): 87%
Population Hoechst High Intensity Objects (%) (Fibroblast [1]; [8]): 3%
Population Membrane Permeable-Phenotype (%) (Fibroblast [1]; [8]): 0%
Population Mitochondria Different-Phenotype (%) (Fibroblast [1]; [8]): 27%
Population Mitotic Cells (%) (Fibroblast [1]; [8]): 60%
Population Normal (%) (Fibroblast [1]; [8]): 96%
Population Pyknosed Nuclei (%) (Fibroblast [1]; [8]): 5%
Population Tubulin-Different-Phenotype (%) (Fibroblast [1]; [8]): 17%
Total Cell Count (Fibroblast [1]; [8]): 96
Population Apoptotic (%) (Fibroblast [1]; [9]): 58%
Population Fragmented Nuclei (%) (Fibroblast [1]; [9]): 22%
Population Healthy Nuclei (%) (Fibroblast [1]; [9]): 47%
Population Hoechst High Intensity Objects (%) (Fibroblast [1]; [9]): 15%
Population Membrane Permeable-Phenotype (%) (Fibroblast [1]; [9]): 13%
Population Mitochondria Different-Phenotype (%) (Fibroblast [1]; [9]): 17%
Population Mitotic Cells (%) (Fibroblast [1]; [9]): 41%
Population Normal (%) (Fibroblast [1]; [9]): 84%
Population Pyknosed Nuclei (%) (Fibroblast [1]; [9]): 29%
Population Tubulin-Different-Phenotype (%) (Fibroblast [1]; [9]): 45%
Total Cell Count (Fibroblast [1]; [9]): 115
Population Apoptotic (%) (Fibroblast [1]; [10]): 80%
Population Fragmented Nuclei (%) (Fibroblast [1]; [10]): 18%
Population Healthy Nuclei (%) (Fibroblast [1]; [10]): 62%
Population Hoechst High Intensity Objects (%) (Fibroblast [1]; [10]): 11%
Population Membrane Permeable-Phenotype (%) (Fibroblast [1]; [10]): 41%
Population Mitochondria Different-Phenotype (%) (Fibroblast [1]; [10]): 76%
Population Mitotic Cells (%) (Fibroblast [1]; [10]): 20%
Population Normal (%) (Fibroblast [1]; [10]): 88%
Population Pyknosed Nuclei (%) (Fibroblast [1]; [10]): 18%
Population Tubulin-Different-Phenotype (%) (Fibroblast [1]; [10]): 76%
Total Cell Count (Fibroblast [1]; [10]): 61
Population Apoptotic (%) (Fibroblast [1]; [11]): 34%
Population Fragmented Nuclei (%) (Fibroblast [1]; [11]): 31%
Population Healthy Nuclei (%) (Fibroblast [1]; [11]): 45%
Population Hoechst High Intensity Objects (%) (Fibroblast [1]; [11]): 21%
Population Membrane Permeable-Phenotype (%) (Fibroblast [1]; [11]): 28%
Population Mitochondria Different-Phenotype (%) (Fibroblast [1]; [11]): 2%
Population Mitotic Cells (%) (Fibroblast [1]; [11]): 65%
Population Normal (%) (Fibroblast [1]; [11]): 78%
Population Pyknosed Nuclei (%) (Fibroblast [1]; [11]): 22%
Population Tubulin-Different-Phenotype (%) (Fibroblast [1]; [11]): 30%
Total Cell Count (Fibroblast [1]; [11]): 129
Population Apoptotic (%) (Fibroblast [1]; [12]): 100%
Population Fragmented Nuclei (%) (Fibroblast [1]; [12]): 28%
Population Healthy Nuclei (%) (Fibroblast [1]; [12]): 69%
Population Hoechst High Intensity Objects (%) (Fibroblast [1]; [12]): 9%
Population Membrane Permeable-Phenotype (%) (Fibroblast [1]; [12]): 21%
Population Mitochondria Different-Phenotype (%) (Fibroblast [1]; [12]): 1%
Population Mitotic Cells (%) (Fibroblast [1]; [12]): 0%
Population Normal (%) (Fibroblast [1]; [12]): 90%
Population Pyknosed Nuclei (%) (Fibroblast [1]; [12]): 2%
Population Tubulin-Different-Phenotype (%) (Fibroblast [1]; [12]): 35%
Total Cell Count (Fibroblast [1]; [12]): 118
Population Apoptotic (%) (Fibroblast [1]; [13]): 90%
Population Fragmented Nuclei (%) (Fibroblast [1]; [13]): 35%
Population Healthy Nuclei (%) (Fibroblast [1]; [13]): 54%
Population Hoechst High Intensity Objects (%) (Fibroblast [1]; [13]): 18%
Population Membrane Permeable-Phenotype (%) (Fibroblast [1]; [13]): 22%
Population Mitotic Cells (%) (Fibroblast [1]; [13]): 10%
Population Normal (%) (Fibroblast [1]; [13]): 81%
Population Pyknosed Nuclei (%) (Fibroblast [1]; [13]): 10%
Population Tubulin-Different-Phenotype (%) (Fibroblast [1]; [13]): 62%
Total Cell Count (Fibroblast [1]; [13]): 120
Population Apoptotic (%) (Fibroblast [1]; [14]): 66%
Population Fragmented Nuclei (%) (Fibroblast [1]; [14]): 26%
Population Healthy Nuclei (%) (Fibroblast [1]; [14]): 68%
Population Hoechst High Intensity Objects (%) (Fibroblast [1]; [14]): 9%
Population Membrane Permeable-Phenotype (%) (Fibroblast [1]; [14]): 23%
Population Mitochondria Different-Phenotype (%) (Fibroblast [1]; [14]): 5%
Population Mitotic Cells (%) (Fibroblast [1]; [14]): 33%
Population Normal (%) (Fibroblast [1]; [14]): 90%
Population Pyknosed Nuclei (%) (Fibroblast [1]; [14]): 6%
Population Tubulin-Different-Phenotype (%) (Fibroblast [1]; [14]): 85%
Total Cell Count (Fibroblast [1]; [14]): 55
Growth Rate (U2OS; [15]): 0
Growth Rate (U2OS; [16]): 0
Growth Rate (U2OS; [17]): 1
Growth Rate (U2OS; [18]): 0
Growth Rate (U2OS; [19]): 0
Growth Rate (U2OS; [20]): 1
Growth Rate (U2OS; [21]): 0
Growth Rate (HEK-293T; [15]): 1
Growth Rate (HEK-293T; [21]): 1
Growth Rate (Fibroblast [2]; 0 h, replicate number 2, timepoint 0 hours): 0
Growth Rate (Fibroblast [2]; [16]): 0
Growth Rate (Fibroblast [2]; [17]): 1
Growth Rate (Fibroblast [2]; [18]): 0
Growth Rate (Fibroblast [2]; 12 h, replicate number 2, timepoint 12 hours): 1
Growth Rate (Fibroblast [2]; [19]): 0
Growth Rate (Fibroblast [2]; [20]): 1
Growth Rate (Fibroblast [2]; [21]): 0
Growth Rate (Fibroblast [2]; 24 h, replicate number 2, timepoint 24 hours): 1
